The subject of series [1] is BJ. The series can be described thus: Cytotoxicity against human BJ cells at 5 to 20 uM after 72 hrs by Alamar blue assay. The series is classed as cell-based. The method, boiled down:
(§1)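 Cells seeded 24 h ahead in 384-well plates at 1.0×10^3 (BJ) or 1.6×10^3 (Rh30) per well. Compound diluted from DMSO stock into medium and added in triplicate, then incubated 68 h at 37 °C. Alamar Blue added for a further 4 h, with fluorescence read at ex 510/em 590 nm. Viability normalized to DMSO (100%) and no-cell (0%) wells.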
(Resazurin is reduced to fluorescent resorufin, in cell work by metabolically active cells.)

Series [2] deals with SJRH30. Put plainly: Cytotoxicity against human Rh30 cells at 5 to 20 uM after 72 hrs by Alamar blue assay. Format: functional, cell-based. Summed up:
as §1

The target in series [3] is T1, Zinc finger protein GLI1 (Homo sapiens) (UniProt P08151).
T1 sequence (whole entry): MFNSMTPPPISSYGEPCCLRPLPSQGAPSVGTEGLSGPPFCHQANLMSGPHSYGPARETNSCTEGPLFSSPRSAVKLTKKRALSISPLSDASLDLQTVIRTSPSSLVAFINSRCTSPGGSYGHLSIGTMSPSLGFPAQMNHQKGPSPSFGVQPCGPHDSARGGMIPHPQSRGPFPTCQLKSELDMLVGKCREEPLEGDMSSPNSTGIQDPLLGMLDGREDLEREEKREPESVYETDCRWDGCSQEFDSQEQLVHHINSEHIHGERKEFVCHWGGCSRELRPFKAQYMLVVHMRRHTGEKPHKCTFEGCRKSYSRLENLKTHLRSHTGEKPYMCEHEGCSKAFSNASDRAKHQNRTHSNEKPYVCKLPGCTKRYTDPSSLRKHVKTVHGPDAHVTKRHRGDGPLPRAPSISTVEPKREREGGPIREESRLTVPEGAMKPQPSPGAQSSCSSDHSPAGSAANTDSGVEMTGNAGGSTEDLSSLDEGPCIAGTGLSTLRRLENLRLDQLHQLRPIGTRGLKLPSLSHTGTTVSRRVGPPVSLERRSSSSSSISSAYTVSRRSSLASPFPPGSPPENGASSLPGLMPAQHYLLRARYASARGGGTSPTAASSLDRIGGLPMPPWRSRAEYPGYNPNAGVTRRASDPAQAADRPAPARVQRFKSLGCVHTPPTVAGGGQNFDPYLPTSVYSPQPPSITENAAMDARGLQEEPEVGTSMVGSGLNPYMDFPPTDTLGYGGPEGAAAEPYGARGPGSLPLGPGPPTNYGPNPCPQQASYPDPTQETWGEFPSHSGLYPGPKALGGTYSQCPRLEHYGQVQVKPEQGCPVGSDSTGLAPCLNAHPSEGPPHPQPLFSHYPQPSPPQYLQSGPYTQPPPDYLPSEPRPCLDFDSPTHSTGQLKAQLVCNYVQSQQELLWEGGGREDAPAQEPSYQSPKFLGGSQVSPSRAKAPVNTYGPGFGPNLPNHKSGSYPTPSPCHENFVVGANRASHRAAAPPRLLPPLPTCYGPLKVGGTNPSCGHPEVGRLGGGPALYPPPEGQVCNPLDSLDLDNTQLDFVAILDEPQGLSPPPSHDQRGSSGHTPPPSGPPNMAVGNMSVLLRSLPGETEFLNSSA
Put plainly: Inhibition of human Gli1 expressed in mouse C3H10T1/2 cells assessed as inhibition of transcriptional activity at 10 to 20 uM after 24 hrs by luciferase reporter gene assay. Format: cell-based. The settings on record: C3H 10T1/2. The method, boiled down: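 C3H10T1/2 cells transiently transfected overnight with GliLuc-BS, pRL-TK Renilla control and human Gli1 (or mouse Gli2 for Gli2 lines), 250 ng/mL each for the Gli plasmids. Cells replated in 96-well plates, then exposed to compound in BME/10% FBS for 24 h at 37 °C. Firefly/Renilla dual-luciferase ratio normalized to DMSO, triplicates. Dose–response IC50 from curve fitting.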

The subject of series [4] is C3H 10T1/2. Put plainly: Inhibition of Hh signal-induced alkaline phosphatase activity in mouse C3H10T1/2 cells after 4 days. The series is classed as functional, cell-based. The settings on record: C3H 10T1/2, 96 h.
Series [5] concerns the target T1, Zinc finger protein GLI1 (Homo sapiens). The series can be described thus: Inhibition of human Gli1-mediated transcriptional activity in human Rh30 cells up to 40 uM after 24 hrs by luciferase reporter gene assay. The series is classed as cell-based. Summed up: (§2)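 Rh30 cells without Gli1 transfection, transfected overnight with GliLuc-BS (500 ng/mL) and pRL-CMV (2.5 ng/mL), then replated in 96-well plates. Compound given in RPMI-1640/10% FBS for 24 h at 37 °C. Firefly luminescence divided by Renilla and normalized to DMSO-treated cells (0% inhibition), triplicates.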

Series [6] is described as follows: Half life in CD-1 mouse liver microsomes. The series is classed as ADME, Microsome. The method, boiled down: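 CD-1 female mouse liver microsomes at 0.6329 mg/mL protein in 0.1 M potassium phosphate pH 7.4 with EDTA. Compound at 1 µM, reaction started with NADPH regenerating system at 37 °C and sampled at 0, 0.5, 1 and 2 h in triplicate. Quenched with cold acetonitrile containing ketoconazole internal standard and analysed by UPLC-MS SIR. ke taken from log-linear regression, t1/2 = ln2/ke.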
(Liver microsomes are a subcellular fraction often used to study metabolism.)

Series [7] has as its system C3H 10T1/2. Put plainly: Inhibition of Hh signal-induced alkaline phosphatase activity in mouse C3H10T1/2 cells at 10 uM after 4 days. Format: functional, cell-based.
Series [8] relates to SJRH30. The series can be described thus: Inhibition of Ptch1 expression in human Rh30 cells at 10 to 40 uM after 24 hrs by RT-PCR analysis. The series is classed as functional, cell-based. The method, boiled down: (§3)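 Rh30 cells in 6-well plates treated with compound or DMSO for 24 h. Total RNA (250 ng) reverse-transcribed after DNase removal, then SYBR Green real-time PCR with primers at 200 nM. Target mRNA normalized to GAPDH and to the DMSO control by the 2^-ΔΔCt method. Duplicate data.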

In series [9] the target is T1, Zinc finger protein GLI1 (Homo sapiens). The series can be described thus: Inhibition of human Gli1-mediated transcriptional activity in human Rh30 cells at 10 to 20 uM after 24 hrs by luciferase reporter gene assay. Format: cell-based. The method, boiled down: as §2
A general note: Reporter assays use an easily measured gene product as a stand-in for the process of interest.

Series [10] has as its system SJRH30. The series can be described thus: Inhibition of cyclinD1 expression in human Rh30 cells at 10 to 40 uM after 24 hrs by RT-PCR analysis. The series is classed as functional, cell-based. Summed up:
as §3

Series [11] can be described thus: Inhibition of HDAC up to 40 uM.
The nature of series [12]: Permeability in buffer of pH 7.4 by PAMPA. The series is classed as ADME. To be noted: for Papp: read-out: permeability. Summed up:
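Double-Sink PAMPA: DMSO stock diluted 200-fold into system solution buffer pH 7.4 in the donor plate, with acceptor sink buffer pH 7.4. Incubated 0.5 h at room temperature with stirring. Donor and acceptor concentrations measured by UV (230–500 nm), triplicates.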

Series [13] relates to SJRH30. Put plainly: Inhibition of Bcl2 expression in human Rh30 cells at 10 to 40 uM after 24 hrs by RT-PCR analysis. Format: functional, cell-based. Summed up:
as §3

The target of series [14] is Transcription factor Jun (Homo sapiens) (UniProt P05412). Put plainly: Inhibition of transcriptional activity of AP1 transfected in mouse C3H10T1/2 cells at 20 uM after 24 hrs by luciferase reporter gene assay. Format: cell-based. The settings on record: C3H 10T1/2. Summed up: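 AP-1 reporter tested in C3H10T1/2 cells under the same conditions as the Gli1/Gli-Luc assay: 24 h compound exposure and dual-luciferase read-out normalized to DMSO.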
Transcription factor Jun (Homo sapiens), sequence (P05412 whole entry): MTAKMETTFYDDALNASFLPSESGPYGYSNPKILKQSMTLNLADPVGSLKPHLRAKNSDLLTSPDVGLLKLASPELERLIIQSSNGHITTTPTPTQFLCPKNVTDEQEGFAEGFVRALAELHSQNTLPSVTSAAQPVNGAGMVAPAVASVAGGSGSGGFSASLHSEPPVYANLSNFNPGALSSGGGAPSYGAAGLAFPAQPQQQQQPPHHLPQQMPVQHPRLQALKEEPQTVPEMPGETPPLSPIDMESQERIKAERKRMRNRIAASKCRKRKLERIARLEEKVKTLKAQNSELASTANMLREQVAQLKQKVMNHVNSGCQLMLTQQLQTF

The test system of series [15] is Caco-2. Put plainly: Apparent permeability from apical to basolateral side of human Caco-2 cells at pH 7.4. Format: ADME, cell-based. To be noted: caco-2, pH 7.4. Summed up: (§4)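 Caco-2 cells grown 7 days on Transwell inserts in MEM with 10% FBS. Monolayers washed with HBSS/HEPES (10 mM, pH 7.4), then compound at 50 µM added to the apical or basolateral side and incubated 2 h at 37 °C. Receiver fractions quantified by UPLC/MS, triplicates. Papp = dQ/dt […].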

For series [16], the system named is Caco-2. Put plainly: Efflux ratio of permeability from basolateral to apical side over apical to basolateral side in human Caco-2 cells at pH 7.4. To be noted: caco-2, pH 7.4.
Series [17] deals with Caco-2. Put plainly: Apparent permeability from basolateral to apical side of human Caco-2 cells at pH 7.4. The series is classed as ADME, cell-based. To be noted: caco-2, pH 7.4. Summed up:
as §4

Active and inactive are the calls of the source. The calls are words filed in the database; no cut-off is given here.

As to `CC(C(=O)Nc1ccc2[nH]ccc2c1)c1cccc(C(=O)c2ccccc2)c1` (configuration not stated), the Activity entry is “Non-toxic” in series [1] and “Toxic” in [2].

As to `CC(CNC(=O)Cc1ccc2[nH]ccc2c1)c1cccc(C(=O)c2ccccc2)c1` (configuration not stated), the inhibition entry in series [3] was “inactive”.

In general, IC50 refers to the concentration at which inhibition is half-maximal. Higher therefore signals weaker potency in that assay. In turn, `COc1cc(OC)cc(C(=O)Nc2ccc(Cl)c(-c3nc4cc(N(C)C)ccc4[nH]3)c2)c1` registered an IC50 in series [4] of 100 nM. Further, the inhibition entry in [5] was “inactive”.

For the compound `CCCN(C(=O)C(C)c1cccc(C(=O)c2ccccc2)c1)c1ccc2cc[nH]c2c1` (configuration not stated), in [6], the t1/2 came to 1.8 h. The Activity result in series [1] was “Non-toxic”; in series [2] it was “Toxic”. Further, the inhibition result in series [7], in [11] and in [14] was “inactive” each time. Also, the inhibition result in [8], in [9], in series [10] and in [13] was “Active” throughout. Also, the permeability in series [12] was 80%. For the same compound, the Papp in series [12] is 71.4 ×10⁻⁶ cm/s.

In the case of `CNC(=C[N+](=O)[O-])NCCSCc1ccc(CN(C)C)o1` [RANITIDINE], in series [12], the permeability is recorded as 2%.

On to `CC(CNC(=O)c1cc2ccccc2[nH]1)c1cccc(C(=O)c2ccccc2)c1` (configuration not stated), for which the results for the Activity entry in [1] and in [2] were “Non-toxic” and “Toxic”, respectively. Also, in series [3], the inhibition entry is “Active”.

For `CCCN(C(=O)C(C)c1cccc(C(=O)c2ccccc2)c1)c1ccc2[nH]ccc2c1` (configuration not stated), the t1/2 in [6] was found to be 0.8 h. In addition, the Activity result was “Non-toxic” in series [1] and “Toxic” in series [2]. In addition, the inhibition entry in [7], in [11] and in series [14] was “inactive” throughout. For the same compound, the inhibition result in [9] is “Active”.

`CC(CNC(=O)c1ccc2[nH]ccc2c1)c1cccc(C(=O)c2ccccc2)c1` (configuration not stated) yielded a t1/2 in series [6] of 0.6 h. The figures for the Papp in [15], in series [17] and in series [12] were 5.8 ×10⁻⁶ cm/s, 2.7 ×10⁻⁶ cm/s and 52.1 ×10⁻⁶ cm/s, respectively. Further, the values for the Activity entry in [1] and in [2] were “Non-toxic” and “Toxic”, respectively. Further, the Ratio in series [16] is recorded as 0.46. Besides, the permeability in series [12] is 47%. Also, in series [14], the inhibition entry is “inactive”. The inhibition entry in series [3] is “Active”.

`CC(CNC(=O)c1c[nH]c2ccccc12)c1cccc(C(=O)c2ccccc2)c1` (configuration not stated): the values for the Activity result in series [1] and in [2] were “Non-toxic” and “Toxic”, respectively. For the same compound, the inhibition entry in series [3] is “Active”.

With `CC(C(=O)NCCc1ccc(O)cc1)c1cccc(C(=O)c2ccccc2)c1` (configuration not stated), the results for the Papp in series [15], in series [17] and in series [12] were 13 ×10⁻⁶ cm/s, 5.8 ×10⁻⁶ cm/s and 60.2 ×10⁻⁶ cm/s, respectively. Moreover, the Activity result is “Non-toxic” in series [1] and “Toxic” in series [2]. Also, the Ratio in [16] is reported as 0.45. For the same compound, the inhibition entry in [11] was “inactive”. In series [12], this compound gave a permeability of 92%.

Consider `CC(CNC(=O)c1cccc2[nH]ccc12)c1cccc(C(=O)c2ccccc2)c1` (configuration not stated), for which, in series [3], the inhibition entry is “Active”.

With `CC(CNC(=O)c1cccc2cc[nH]c12)c1cccc(C(=O)c2ccccc2)c1` (configuration not stated), the inhibition result in series [3] is “Active”.

As to `CC(CNC(=O)c1ccc2cc[nH]c2c1)c1cccc(C(=O)c2ccccc2)c1` (configuration not stated), the figures for the Activity entry in series [1] and in [2] were “Non-toxic” and “Toxic”, respectively. In addition, the inhibition result in series [3] was “Active”.

`NC(=O)N1c2ccccc2C=Cc2ccccc21` [CARBAMAZEPINE] yielded a permeability in [12] of 33%.

Take `CCCN(C(=O)C(C)c1cccc(C(=O)c2ccccc2)c1)c1cccc2[nH]ccc12` (configuration not stated): the Activity entry in series [1] is “Non-toxic”; in series [2], “Toxic”.

Take `CCCN(CCc1ccc(O)cc1)C(=O)C(C)c1cccc(C(=O)c2ccccc2)c1` (configuration not stated): the results for the Activity entry in series [1] and in [2] were “Non-toxic” and “Toxic”, respectively. The inhibition entry in [5] and in [11] was “inactive” in each case.

The compound `CC(C(=O)Nc1ccc2cc[nH]c2c1)c1cccc(C(=O)c2ccccc2)c1` (configuration not stated) yielded a t1/2 in series [6] of 2.8 h. Also, the Papp in series [15] worked out at 12.2 ×10⁻⁶ cm/s; in series [17] it was 3.9 ×10⁻⁶ cm/s; in series [12], 77.8 ×10⁻⁶ cm/s. Further, the Activity result in series [1] was “Non-toxic”; in series [2], “Toxic”. Besides, the Ratio in series [16] is on record as 0.31. Moreover, the inhibition result in [7] and in series [14] was “inactive” in each case. In series [9], the inhibition result is “Active”. The compound also had a permeability in series [12] of 75%.

(Values after ChEMBL document CHEMBL1177640 (Bioorg Med Chem, 2010).)
